According to the EternaBench riboswitch data:

System: MS2 coat protein
Assay: apparent Kd, MS2 coat protein; higher = weaker binding; RNA-MaP array; FMN 200 µM where present
Summary of the method: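 Stalled E. coli RNA polymerase produced the designs on Illumina sequencing-chip clusters. SNAP-549-labelled MS2 coat protein was added from 0.7 or 1.5 nM, doubling to 3 µM, without and then with constant ligand, in 100 mM Tris-HCl pH 7.5, 80 mM KCl, 4 mM MgCl2, BSA, DTT, yeast tRNA and Tween-20. The apparent Kd is the median of filtered per-cluster fits of green signal normalised to red-channel RNA signal and control-cluster median Fmax.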

[1] = designed as: OFF switch for flavin mononucleotide, no ligand
[2] = ligand present: flavin mononucleotide, designed as: OFF switch for flavin mononucleotide
[3] = designed as: ON switch for flavin mononucleotide, no ligand
[4] = ligand present: flavin mononucleotide, designed as: ON switch for flavin mononucleotide

Sequence	apparent Kd [1] [nM]	apparent Kd [2] [nM]	apparent Kd [3] [nM]	apparent Kd [4] [nM]
UAUCGUGUUCGAGGAUAUGAAACUAGGCCGGGCACUGUAUACCCGCCUGUCUCAGAAGGCGGACAUGAGGAUCACCCAUGUAAA	202	17.4		
AAGAAGUCAGGAUAUGCUGCUCGUCACUUGCGUGAUGAGUAGCAGAAGGGACAUGAGGAUCACCCAUGUAAAGU	51.6	79.7		
ACUACAUGAGGAUCACCCAUGUGAAUAAUAAAAGUAACAAGCAGAAGGUGACCUCGUCUCCUGGUCAAGGAUAUGCAAGAAAGA			267	33.7
GUAGCAUACCGAGGAUAUCUAUACCGGAAACGGACAUGAGGAUCACCCAUGUGGCGAAAGCCUUGGGAGAAGGCGGAAUGCUAC			20.8	11.6
ACAUGAGGAUCACCCAUGUUAAAUUAGGAUAUUUGACUGCACAUGAGGUUCACCCAUGUUCUACCGAAGAAGGGAUAAAUAAUU			49	50
CCGAGUGGCGUACAGGAUAUGUUGCAUGGAACAUGAGGAUCACCCAUGUAUUUGCUCCCGCAUACGCAGAAGGGUGCGUCCUGGG			142	25.4
GGGUACGCAGGAUAUACAUGAAAAAAAAAAAAAAAAAAAAAACAUGAGGAUCACCCAUGUAGAAGGGCGUAUCC	232	571		
UUGGUCAGUCAGAAGGCUACAUUACAUGAGGAUCACCCAUGUCAAAAGUAGAGGAUAUGAAGUUCGCCAUGGUAAGAGCCUGUC			34.7	6.26
UGUCGGAGCAUAGGAUAUUACAUGAGGAUCACCCAUGUAUGAACCAAUAGCUGGAAACAGCAAUGUAAGAAGGCUGCUCCGACA	5.16	8.98		
ACAAGUUCACAUGAGGAUCACCCAUGUGGUCGCUAAUAUACCAGAAGGGUGGGUCCUAAUGAUGUACAGGAUAUGGAGUAGGCG			198	81.7
CAGAAGUCAGGAUAUGCAUGGCGGGACUUGCGUCGUGGCGUGCAGAAGGGACAUGAGGAUCACCCAUGUGGAGG	171	222		
AAGAAACAUGAGGAUCACCCAUGUAAAUAAAACACAGGAUAUCGAAUAUGGGAGAUUUAACGAGAAGGGUGAAGAA			100	56.6
GUCAGCUCGUGAGGAUAUACAUGUGCUGGAAACAGCACUAAAGUUUUCACAUGAGGAUCACCCAUGUAGAAGGCACGAGCUGAU	15.8	35.2		
CGUACUGAAGUAAGGAUAUUGUCUCGGAUACGAAACAAGAAGGUACAUGAGGAUCACCCAUGUUGACAGUACGA	16.6	16.7		
CUGAUGUUAGGAUAUCAGGUUGCGCGCGAAGGCACGCAGCAUGAGAAGGAACAUGAGGAUCACCCAUGUGACGA	40.6	132		
CAACUGAGCGUAAAUUACCUGAACAUGAGGAUCACCCAUGUGGAGGAUAUUGACUUAGCAAAACUCGAGAAGGCCACUGGGAUG	39	18.2		
AUUGCUCGAGAGAAGGGAACAUGAGGAUCACCCAUGUUACCUCACCUGGUGACGGAACUCCAAGUUCAGGAUAUCUCGAACGAU	5.63	8.13		
GGAACUCAUGUAGGAUAUGCAUGGCGAAGCUACGCAGAAGGACAUGAGGAUCACCCAUGUUCUAGCGUCUGGAUACAGAUGCAA	169	130		
AGAAAGUGAGGAUAUACAUGAGGAUCACCCAUGUAGAACGAGAGUUAUAAAAAUGGAAGUAGAAGGCACAAAAG	34.3	37.1		
CUUCAGUCACAGGAUAUGCUCAUCUAAUGAUGAGCAGAAGGGUGAACAUGAGGAUCACCCAUGUUUACGGUGGU	621	487		
GAGCUGCAGACAGGAUAUGAGGCCGCCAUGGUCUCAGAAGGGUCAUGUUCUACAUGAGGAUCACCCAUGUCGGACAGCUCGAAG			134	11
GCGUCAGAAUUAAUUGUGACAGGCAGAAGGCCAUAUUUCAUGUCAGACAUGAGGAUCACCCAUGUGGAGGAUAUGCAGUUACAC	43.4	98.7		
AAUAUGUGAGGAUAUAUCCACCGCGUAGGCGCGCGGUGACAAUAGAAGGUACAUGAGGAUCACCCAUGUAGGGA	51.5	31.5		
UUUGCAUUCCGAGGAUAUUCAUUUAAUGACUUCACAUGAGGAUCACCCAUGUGGCGAUAGCCUAGGGAGAAGGCGGUUUGCUUU			24.4	19.6
UCAUAAUAGAUCCUAUUUAUCUACAUGAGGAUCACCCAUGUGCAGGAUAUGCUAUAAUUUAAUAAGCAGAAGGGCAAUUUCAGA	96.8	381		
CUUUUGUGAGGAUAUUAGUAGUAAAUAAUUAAAAUUACUACUGAGAAGGCACAUGAGGAUCACCCAUGUUCCUC	33.2	344		
AAGCAGGUAAAUAAACUCAAUUACAUGAGGAUCACCCAUGUAUAGGAUAUCGUCAGGAAUACUGACGAGAAGGAUACAUCCUGC	17.7	63.9		
CGAGCUGCUGUGAGGAUAUGCCUGUGGGUGCGUGGGUAGAAGGCACAUGAGGAUCACCCAUGUCCUGCAGCUCG	856	412		

Sequence	apparent Kd [1] [nM]	apparent Kd [2] [nM]	apparent Kd [3] [nM]	apparent Kd [4] [nM]
CAGCGAAAGCUGAAUCUGUAGAGAGAGGAUAUACGUCAUAAGAUGCAUACAUGAGGAUCACCCAUGUAGAAGGCUCUCUACAGU	5.68	6.7		
AGAAACUACGAGAAGGACAUGUGGUCCUUCAGAAACAUGAGGAUCACCCAUGUAGGAUAUCGUAGUUUCAGGAUCGUGAGAUCA	54.4	20.8		
CGCAGGAUACAGAAGGAGUUAUUGAGAGGUUUACUAGGAUAUGUUCACAUGAGGAUCACCCAUGUCGUAUGGUUUUUUGUUGCG	22.6	16.1		
UGUCGGAGCAGAGGAUAUUACAUGAGGAUCACCCAUGUAUGAACCAAUAGGUGGAAACAGCAAUGUAAGAAGGCUGCUCCGACA	178	481		
GUUAUACAUGAGGAUCACCCAUGUCAAUGUAGUCGAGGAUAUGGGUAGCUAUGAGGCGUACUAGAAGGCGAGGAGU			77.8	160
GAUGGCUUAGGAUAUCAAAGUUACCACAUGAGGAUCACCCAUGUAUGGGAGAUGGAUAAAUGAGAAGGAGGGUGUU	174	133		
ACUUCACAUGAGGAUCACCCAUGUCAGGCCGGACUAGGAUAUUAUCAUGCAGCGUGACAGUGAGAAGGAGUUGGAU			162	188
AAGUAGAUCCGAGGAUAUACAAGGCGGAAAUGCUACAUGAGGAUCACCCAUGUAGAAGGCGGAUCUACAGGUACUAAAGUACCA	6.71	19.3		
CUUUUGUGAGGAUAUCAGUAGUAAAAAAAUAAAAUUACUUCUGAGAAGGCACAUGAGGAUCACCCAUGUUCCUC	39.5	333		
GGAUGACAAAGUCAUCCAAUACGAACAUGAGGAUCACCCAUGUAGGAUAUGCAACUCAAAGAGUUGCAGAAGGACAUGUGUCUU	28.9	128		
GCACGGUAUGUAGGAUAUGCAUAGCAUUGCUAUGCAGAAGGACAUGAGGAUCACCCAUGUAUGUAUUCCAUACUAAUCCCGUGA	5.72	5.98		
GUGGUCAGACAUGAGGAUCACCCAUGUGGAAUAAAUAAGGAAAAGGAUAUCGAAUAUAGGAUAUACGAGAAGGUUUGGUUGGUG			96.5	98.8
GCUCGAUGCGCUGAGCACAUGAGGAUCACCCAUGUAAAAUAUCAGGAUAUUUACGUGCUUUAUGUAGAGAAGGGAUUAUCGAGC			101	41.4
UUAAAUCGAAACAUGAGGAUCACCCAUGUGUUGUAAUUAAUAUAGGAUAUGUGUAUACUUUUAUAAUAGAAGGAUGAUAAUACU			17.4	12.1
AAAAGACAUGAGGAUCACCCAUGUGAAAACGUAGGAGGAUAUGUCUGGAAAACAUGCUGGACAGAAGGCCUGUGUC			40.1	22.1
GUUUUUUUUAGUUCAUACUAUAAGAUAGAAGGUGAAAUAUUGACAUGAGGAUCACCCAUGUAAUUCAAGGAUAUGUAGUUACUC			34.3	22.7
UUGGACGUCGUAGGAUAUGUCGGAUAUUCCUACAUGAGGAUCACCCAUGUUGACAUGGAAGAAGGACAGAAGGACGAUGUCCAU			4.52	3.87
UAUCCACAUGAGGAUCACCCAUGUGAGGAUAUGAUACUAUGUACUUCGGUACAUAGUAUCAGAAGGCACAGGUC	21.3	36.3		
GCUUCCCAUGUGAGGAUAUGUAGGGUUAACCCGAGGCAGAAGGCACAUGAGGAUCACCCAUGUUAAAACUUCUA	29	60.6		
CUGGUGUGAGGAUAUCAGGACACGUACGCGGGCAUGUCAAAUGAGAAGGCACAUGAGGAUCACCCAUGUGGGAC	29.7	41.6		
UGCUACGUUUCGUAGCAGCUAGGUGAGGAUAUUCAAUUUUUCACAUGAGGAUCACCCAUGUAUGUGAAGAAGGCGCCUAGAAAC			11.6	4.61
GGAGAGGAAACAUGAGGAUCACCCAUGUGAGUGGUCCGAAGAUAGGAUAUCCACACGAGAAGUGUGGAGAAGGAUCACCUCUCC	746	571		
UAUAUAUUCGUAGGAUAUCCGUUAAAACCAUGUGGAGAAGGACGAACAUGAGGAUCACCCAUGUAUCAUGGUGUAGACAAUUUU	40.3	187		
AAAUAGUUAGGAUAUACAUGAGGAUCACCCAUGUGGACUGAUGGCGAUUGAUUUAGUGGUAGAAGGGACUCAAA	40.3	58.4		
AAGAAAUGGGAGUGAUCUGGUUCCGAGGAUAUAGGCAUCGGUACAUGAGGAUCACCCAUGUCCGACUAGAAGGCGGACGGGUCC			34.1	8.76
GGAAUUAAGGGAGGAUAUAGGCGACAUGAGGAUCACCCAUGUACGGAGGGCUCUUCCCGUGUUCACUAGAAGGCCCAUGUUACC	16.5	73.7		
UCUUAUUGCAAGGAUAUGCAAUUUAUUUUUUAUGCAGAAGGUGCAACAUGAGGAUCACCCAUGUUUCCGGGCAU	13.8	18.6		
